Measured values from ChEMBL document CHEMBL1147503, “Syntheses and structure-activity relationship studies of piperidine-substituted quinolones as nonpeptide gonadotropin releasing hormone antagonists” (Bioorg Med Chem Lett, 2004).

Legend:
[1] = Oral bioavailability in dog; format: ADME, organism-based, Canis lupus familiaris; conditions: in vivo
[2] = Clearance rate in dog; format: ADME, organism-based, Canis lupus familiaris; conditions: in vivo, read-out: Clearance rate
CHO = assay: In vitro inhibitory concentration against GnRH-stimulated phosphatidyl inositol hydrolysis by cloned chinese hamster ovary cells stably expressing human GnRH receptor; format: functional, cell-based; conditions: Cricetulus griseus
[3] = target: T1, Gonadotropin-releasing hormone receptor (Homo sapiens, UniProt P30968); assay: Inhibitory concentration against binding of [125I]buserelin to human Gonadotropin-releasing hormone receptor
T1 sequence (P30968 whole entry): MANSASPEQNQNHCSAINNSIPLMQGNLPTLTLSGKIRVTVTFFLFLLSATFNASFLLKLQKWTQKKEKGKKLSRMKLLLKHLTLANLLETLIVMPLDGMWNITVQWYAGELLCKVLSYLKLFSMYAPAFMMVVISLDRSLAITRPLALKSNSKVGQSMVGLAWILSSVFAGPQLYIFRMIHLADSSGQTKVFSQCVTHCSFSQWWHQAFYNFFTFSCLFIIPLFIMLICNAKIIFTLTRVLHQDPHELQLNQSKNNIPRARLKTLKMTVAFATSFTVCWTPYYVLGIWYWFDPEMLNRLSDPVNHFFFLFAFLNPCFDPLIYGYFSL
Summary of the method: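 Competitive displacement of the GnRH receptor agonist radioligand [125I]buserelin from the human GnRH receptor, with 0.1% BSA present in the binding assay.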

[4] = target: T2, Gonadotropin-releasing hormone receptor (Rattus norvegicus) (UniProt P30969); assay: Inhibitory activity against binding of rat Gonadotropin-releasing hormone receptor using [125I]buserelin at 10 uM
T2 sequence (whole entry): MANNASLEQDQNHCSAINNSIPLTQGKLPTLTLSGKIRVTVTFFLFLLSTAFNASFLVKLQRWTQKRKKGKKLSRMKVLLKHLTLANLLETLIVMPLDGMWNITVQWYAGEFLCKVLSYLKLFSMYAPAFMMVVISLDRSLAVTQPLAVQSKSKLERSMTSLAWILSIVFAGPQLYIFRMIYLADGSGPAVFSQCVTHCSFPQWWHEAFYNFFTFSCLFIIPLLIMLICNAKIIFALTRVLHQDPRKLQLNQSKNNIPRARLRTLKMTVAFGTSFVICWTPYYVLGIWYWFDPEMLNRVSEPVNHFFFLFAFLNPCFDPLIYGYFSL

[5] = target: T3, Gonadotropin-releasing hormone receptor (Rattus norvegicus, UniProt P30969); assay: Inhibitory concentration against binding of rat Gonadotropin-releasing hormone receptor using [125I]buserelin
T3 sequence (P30969 whole entry): T2 sequence (whole entry)

Compound | IC50 (CHO) [µM] | IC50 [5] [µM] | also measured
Cc1cc(-c2c(OCC[C@@H]3CCCC(C(F)(F)F)N3)c3cc(C(=O)Nc4ccncn4)c(Cl)cc3[nH]c2=O)cc(C)c1C (stereo not given in full) | 0.018 |  | bioavailability [1]: 14.6%; clearance [2]: 21.6 mL/min/kg; IC50 [3]: 0.002 µM
Cc1cc(C)cc(-c2c(O)nc3cc(Cl)c([N+](=O)[O-])cc3c2OCCc2ccccn2)c1 |  |  | inhibition [4]: 86%
Cc1cc(C)cc(-c2c(OCCC3NCCc4ccccc43)c3cc([N+](=O)[O-])c(Cl)cc3[nH]c2=O)c1 (stereo not given) |  | 0.75 | 
Cc1cc(-c2c(O)nc3cc(Cl)c(C(=O)Nc4ccncn4)cc3c2OCC[C@@H]2CCCCN2)cc(C)c1C | 0.0022 |  | bioavailability [1]: 4.4%; clearance [2]: 36.8 mL/min/kg
Cc1cc(C)cc(-c2c(O)nc3cc(Cl)c([N+](=O)[O-])cc3c2OCC[C@@H]2Cc3ccccc3CN2)c1 |  | 0.07 | 
Cc1cc(C)cc(-c2c(OCCC3CCC(C)CN3)c3cc([N+](=O)[O-])c(Cl)cc3[nH]c2=O)c1 (stereo not given) |  | 0.063 | 
CCC1CCC[C@@H](CCOc2c(-c3cc(C)cc(C)c3)c(=O)[nH]c3cc(Cl)c(C(=O)Nc4ccncn4)cc23)N1 (stereo not given in full) |  |  | IC50 [3]: 0.0057 µM
Cc1cc(C)cc(-c2c(OCC[C@@H]3CCC[C@H](C)N3)c3cc(C(=O)Nc4ccncn4)c(Cl)cc3[nH]c2=O)c1 | 0.0087 |  | IC50 [3]: 0.0005 µM
Cc1cc(C)cc(-c2c(O)nc3cc(Cl)c([N+](=O)[O-])cc3c2OCCC2NCCCC2C)c1 (stereo not given) |  | 0.045 | 
Cc1cc(C)cc(-c2c(OCC[C@@H]3CCC[C@@H](C)N3)c3cc(C(=O)Nc4ccncn4)c(Cl)cc3[nH]c2=O)c1 | 0.0115 |  | IC50 [3]: 0.0005 µM
Cc1cc(C)cc(-c2c(O)nc3cc(Cl)c([N+](=O)[O-])cc3c2OCCC2CCc3ccccc3N2)c1 (stereo not given) |  |  | inhibition [4]: 85%
Cc1cc(C)cc(-c2c(O)nc3cc(Cl)c([N+](=O)[O-])cc3c2OCCC2CCCCN2)c1 (single isomer, unassigned) |  | 0.01 | 
CC[C@H]1CCC[C@@H](CCOc2c(-c3cc(C)cc(C)c3)c(O)nc3cc(Cl)c([N+](=O)[O-])cc23)N1 |  | 0.018 | 
Cc1cc(C)cc(-c2c(O)nc3cc(Cl)c(C(=O)Nc4ccncn4)cc3c2OCC[C@@H]2CCCCN2)c1 | 0.005 |  | 
Cc1cc(-c2c(OCC[C@@H]3CCC[C@H](C)N3)c3cc(C(=O)Nc4ccncn4)c(Cl)cc3[nH]c2=O)cc(C)c1C | 0.0098 |  | IC50 [3]: 0.0006 µM
Cc1cc(C)cc(-c2c(O)nc3cc(Cl)c([N+](=O)[O-])cc3c2OCC[C@@H]2CCC[C@H](C)N2)c1 |  | 0.015 | 
Cc1cc(C)cc(-c2c(OCC[C@@H]3CCC[C@H](CCCc4ccccc4)N3)c3cc([N+](=O)[O-])c(Cl)cc3[nH]c2=O)c1 |  | 0.4 | 
